Active and inactive are the calls of the source. The calls are words filed in the database; no cut-off is given here.
Legend:
[1] = test system: A549; assay: Antiproliferative activity against human A549 cells harboring KRAS G12S mutant assessed as inhibition of cell viability after 96 hrs by Celltiter-Glo assay; format: functional, cell-based; conditions: A549, 96 h
[2] = test system: HL-60; assay: Antiproliferative activity against human HL60 cells harboring NRAS […] mutant assessed as inhibition of cell viability after 96 hrs by Celltiter-Glo assay; format: functional, cell-based; conditions: HL-60, 96 h
[3] = test system: MDA-MB-231; assay: Antiproliferative activity against human MDA-MB-231 cells harboring KRAS G13D/BRAF G464V mutant assessed as inhibition of cell viability after 96 hrs by Celltiter-Glo assay; format: functional, cell-based; conditions: MDA-MB-231, 96 h
[4] = Antiproliferative activity against human A375 cells harboring BRAF V600E mutant assessed as inhibition of cell viability after 96 hrs by Celltiter-Glo assay; format: functional, cell-based, A375/R; conditions: A-375, 96 h
[5] = test system: HCT-116; assay: Antiproliferative activity against human HCT116 cells harboring KRAS G13D mutant assessed as inhibition of cell viability after 96 hrs by Celltiter-Glo assay; format: functional, cell-based; conditions: HCT-116, 96 h
[6] = Prodrug release in human HCT-116 cells assessed as increase in intracellular NO level at 100 uM measured after 2 hr by DAF-FM DA reagent based laser confocal scanning microscopy; conditions: hct-116, 2 h
[7] = test system: MDA-MB-231; assay: Induction of apoptosis in human MDA-MB-231 cells assessed as early apoptotic cells at 10 uM incubated for 24 hrs by AnnexinV-FITC and propidium iodide staining based flow cytometry (reference value: 4.4%); format: functional
[8] = test system: MDA-MB-231; assay: Induction of apoptosis in human MDA-MB-231 cells assessed as late apoptotic cells at 10 uM incubated for 24 hrs by AnnexinV-FITC and propidium iodide staining based flow cytometry (reference value: 3.54%); format: functional
[9] = test system: MDA-MB-231; assay: Induction of apoptosis in human MDA-MB-231 cells assessed as viable cells at 10 uM incubated for 24 hrs by AnnexinV-FITC and propidium iodide staining based flow cytometry (reference value: 90.962%); format: functional; conditions: read-out: Activity
[10] = test system: MDA-MB-231; assay: Induction of apoptosis in human MDA-MB-231 cells assessed as necrotic cells at 10 uM incubated for 24 hrs by AnnexinV-FITC and propidium iodide staining based flow cytometry (reference value: 1.084%); format: functional
[11] = test system: L02; assay: Cytotoxicity against human HL7702 cells assessed as reduction in cell viability after 96 hrs by Celltiter-Glo assay; format: cell-based; conditions: L02, 96 h
How it was run: (§1)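 Cells kept at 37 °C in humidified 5% CO2 with 10% FBS; Vero in DMEM, HL7702 in RPMI-1640. Compounds added to plated cells and incubated 96 h at 37 °C. Viability read by CellTiter-Glo reagent added directly to the wells. IC50 fitted from the readings.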

[12] = test system: Vero; assay: Cytotoxicity against African green monkey Vero cells assessed as reduction in cell viability after 96 hrs by Celltiter-Glo assay; format: cell-based; conditions: Chlorocebus sabaeus; how it was run: as §1
[13] = test system: MDA-MB-231; assay: Induction of apoptosis in human MDA-MB-231 cells assessed as early apoptotic cells at 1 uM incubated for 24 hrs by AnnexinV-FITC and propidium iodide staining based flow cytometry (reference value: 4.4%); format: functional
[14] = target: T1, Dual specificity mitogen-activated protein kinase kinase; MEK1/2 (Homo sapiens) (UniProt P36507+Q02750); assay: Inhibition of MEK in human MDA-MB-231 cells assessed as reduction in ERK phosphorylation at 1 uM incubated for <=1 hr by Western blot analysis; format: cell-based; conditions: time hrs <=1
How it was run: (§2)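 MDA-MB-231 in RPMI-1640 with 10% FBS. Dose series at 1, 3 and 10 µM for 2 h or 24 h; time course at 1 µM or 10 µM over several time points. RIPA lysates with protease/phosphatase inhibitors, equal protein on 4-20% SDS-PAGE, PVDF transfer, 5% milk block. Probed overnight at 4 °C for pMEK, MEK, pERK and ERK, then HRP secondary.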

[15] = target: T1, Dual specificity mitogen-activated protein kinase kinase; MEK1/2 (Homo sapiens); assay: Inhibition of MEK in human MDA-MB-231 cells assessed as reduction in ERK phosphorylation at 1 uM by Western blot analysis; format: cell-based; conditions: time 1-6 hrs, TDE = time-dependent effect; how it was run: as §2
[16] = target: T1, Dual specificity mitogen-activated protein kinase kinase; MEK1/2 (Homo sapiens); assay: Inhibition of MEK in human MDA-MB-231 cells assessed as reduction in MEK phosphorylation incubated for 2 hrs by Western blot analysis; format: cell-based; conditions: dose 0.1-10 µM
[17] = test system: MDA-MB-231; assay: Induction of apoptosis in human MDA-MB-231 cells assessed as late apoptotic cells at 1 uM incubated for 24 hrs by AnnexinV-FITC and propidium iodide staining based flow cytometry (reference value: 3.54%); format: functional
[18] = test system: MDA-MB-231; assay: Induction of apoptosis in human MDA-MB-231 cells assessed as necrotic cells at 1 uM incubated for 24 hrs by AnnexinV-FITC and propidium iodide staining based flow cytometry (reference value: 1.084%); format: functional
[19] = target: T1, Dual specificity mitogen-activated protein kinase kinase; MEK1/2 (Homo sapiens); assay: Inhibition of MEK in human MDA-MB-231 cells assessed as reduction in MEK phosphorylation at 1 uM incubated for <=1 hr by Western blot analysis; format: cell-based; conditions: time hrs <=1; how it was run: as §2
[20] = target: T1, Dual specificity mitogen-activated protein kinase kinase; MEK1/2 (Homo sapiens); assay: Inhibition of MEK in human MDA-MB-231 cells assessed as reduction in MEK phosphorylation at 1 uM by Western blot analysis; format: cell-based; conditions: time 1-6 hrs, TDE = time-dependent effect; how it was run: as §2
[21] = target: T1, Dual specificity mitogen-activated protein kinase kinase; MEK1/2 (Homo sapiens); assay: Inhibition of MEK in human MDA-MB-231 cells assessed as reduction in ERK phosphorylation incubated for 2 hrs by Western blot analysis; format: cell-based; conditions: dose 0.1-10 µM
[22] = target: T1, Dual specificity mitogen-activated protein kinase kinase; MEK1/2 (Homo sapiens); assay: Inhibition of MEK in human MDA-MB-231 cells assessed as reduction in MEK phosphorylation at 1 to 10 uM incubated for 2 hrs by Western blot analysis; format: cell-based; conditions: dose 1-10 µM; how it was run: as §2
[23] = target: T1, Dual specificity mitogen-activated protein kinase kinase; MEK1/2 (Homo sapiens); assay: Inhibition of MEK in human MDA-MB-231 cells assessed as reduction in ERK phosphorylation at 1 to 10 uM incubated for 2 hrs by Western blot analysis; format: cell-based; conditions: dose 1-10 µM; how it was run: as §2
[24] = test system: MDA-MB-231; assay: Induction of apoptosis in human MDA-MB-231 cells assessed as viable cells at 1 uM incubated for 24 hrs by AnnexinV-FITC and propidium iodide staining based flow cytometry (reference value: 90.962%); format: functional; conditions: read-out: Activity

T1 sequence (P36507 whole entry, looked up): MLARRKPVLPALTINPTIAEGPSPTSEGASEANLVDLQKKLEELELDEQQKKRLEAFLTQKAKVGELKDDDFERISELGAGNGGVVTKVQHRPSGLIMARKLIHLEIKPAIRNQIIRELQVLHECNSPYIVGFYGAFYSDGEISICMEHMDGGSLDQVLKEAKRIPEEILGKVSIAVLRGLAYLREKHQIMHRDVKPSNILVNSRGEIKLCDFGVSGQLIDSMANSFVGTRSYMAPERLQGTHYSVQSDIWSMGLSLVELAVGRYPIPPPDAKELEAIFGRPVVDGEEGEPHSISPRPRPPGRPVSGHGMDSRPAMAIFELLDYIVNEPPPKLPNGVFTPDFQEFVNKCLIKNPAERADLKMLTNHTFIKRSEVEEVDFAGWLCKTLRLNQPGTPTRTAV
T1 sequence (Q02750 whole entry, looked up): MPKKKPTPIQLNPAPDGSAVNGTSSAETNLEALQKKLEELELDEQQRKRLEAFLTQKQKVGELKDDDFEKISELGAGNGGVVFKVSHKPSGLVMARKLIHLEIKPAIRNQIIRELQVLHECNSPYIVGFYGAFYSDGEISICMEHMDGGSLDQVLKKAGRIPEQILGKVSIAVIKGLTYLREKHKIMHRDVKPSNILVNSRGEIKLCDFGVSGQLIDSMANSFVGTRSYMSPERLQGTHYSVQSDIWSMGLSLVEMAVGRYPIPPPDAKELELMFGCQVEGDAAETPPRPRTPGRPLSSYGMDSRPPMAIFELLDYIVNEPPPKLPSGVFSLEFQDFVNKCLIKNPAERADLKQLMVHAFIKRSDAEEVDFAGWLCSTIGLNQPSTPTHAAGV

| SMILES | IC50 [1] [µM] | IC50 [2] [µM] | IC50 [3] [µM] | IC50 [4] [µM] | IC50 [5] [µM] | Drug metabolism [6] | further results |
| --- | --- | --- | --- | --- | --- | --- | --- |
| CCNS(=O)(=O)Nc1cccc(Cc2c(C)c3ccc(OCCOc4no[n+]([O-])c4S(=O)(=O)c4ccccc4)cc3oc2=O)c1F | 2.57 | 0.29 | 0.18 | 0.54 | 0.72 | Metabolite_Detected |  |
| CC(=O)Nc1cccc(-n2c(=O)n(C3CC3)c(=O)c3c(Nc4ccc(I)cc4F)n(C)c(=O)c(C)c32)c1 [TRAMETINIB] | 0.46 | 0.003 | 0.018 | 0.0024 | 0.019 |  |  |
| COCCNS(=O)(=O)Nc1cccc(Cc2c(C)c3ccc(OCCO)cc3oc2=O)c1F | > 5 | 0.25 | 2.99 | 0.36 | 6.5 | Metabolite_Notdetected |  |
| CCNS(=O)(=O)Nc1cccc(Cc2c(C)c3ccc(OCCO)cc3oc2=O)c1F | > 5 | 0.15 | 2.48 | 0.2 | 5.79 | Metabolite_Notdetected |  |
| Cc1c(Cc2cccc(NS(=O)(=O)NC(C)C)c2F)c(=O)oc2cc(OCCO)ccc12 | > 5 | 0.14 | 2.38 | 0.15 | 5.09 | Metabolite_Notdetected |  |
| CNS(=O)(=O)Nc1cccc(Cc2c(C)c3ccc(OCCCO)cc3oc2=O)c1F | > 5 |  | 1.9 |  | 5.34 | Metabolite_Notdetected |  |
| CCOC(=O)N1CCN(/[N+]([O-])=N/Oc2ccc([N+](=O)[O-])cc2[N+](=O)[O-])CC1 | 0.69 | 0.53 | 2.9 | 1.99 | 0.5 | Metabolite_Detected | Activity [7]: 27.1%; Activity [8]: 19.2%; viability at 10 µM [9]: 51.2%; Activity [10]: 2.444%; IC50 [11]: 1.99 µM; IC50 [12]: 1.16 µM |
| CNS(=O)(=O)Nc1cccc(Cc2c(C)c3ccc(OCCCOc4no[n+]([O-])c4S(=O)(=O)c4ccccc4)cc3oc2=O)c1F | 1.35 |  | 0.034 |  | 0.64 | Metabolite_Detected | Activity [13]: 22.6%; inhibition [14]: Active; Activity [7]: 24.7%; inhibition [15]: Tde; inhibition [16]: Dose-dependent effect; Activity [17]: 7.65%; Activity [18]: 8.443%; inhibition [19]: Active; Activity [8]: 6.87%; viability at 10 µM [9]: 53.7%; Activity [10]: 14.729%; inhibition [20]: Tde; inhibition [21]: Dose-dependent effect; inhibition [22]: Active; IC50 [11]: 5.62 µM; inhibition [23]: Active; IC50 [12]: 21.1 µM; viability at 1 µM [24]: 61.2% |
| Cc1c(Cc2cccc(NS(=O)(=O)NCC(F)(F)F)c2F)c(=O)oc2cc(OCCOc3no[n+]([O-])c3S(=O)(=O)c3ccccc3)ccc12 | 2.51 | 0.27 | 0.13 | 0.5 | 0.61 | Metabolite_Detected |  |
| Cc1c(Cc2cccc(NS(=O)(=O)NCCC#N)c2F)c(=O)oc2cc(OCCO)ccc12 | > 5 | 0.39 | 5.49 | 0.65 | 15.4 | Metabolite_Notdetected |  |

Source: ChEMBL document CHEMBL4680253, “Hybrids of MEK inhibitor and NO donor as multitarget antitumor drugs” (Eur J Med Chem, 2020)
